This note sets out measurements from ChEMBL document CHEMBL1135731, “Synthesis and nicotinic binding studies on enantiopure diazine analogues of the novel (2-chloro-5-pyridyl)-9-azabicyclo[4.2.1]non-2-ene UB-165” (J Med Chem, 2002).

Assay [1] deals with Neuronal acetylcholine receptor subunit alpha-7 (Rattus norvegicus, UniProt Q05941). Briefly: Binding affinity to subtype Nicotinic acetylcholine receptor alpha7 using [3H]-MLA as radioligand in rat brain. It is filed as tissue-based. The gist of the method: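 Rat brain membrane fractions in HEPES-salt solution, competition against [3H]MLA at 22 °C. Nonspecific binding defined with 1 μM MLA. […] Mean ± SEM of 3-5 independent experiments.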

Assay [2] has as its target Neuronal acetylcholine receptor; alpha4/beta2 (Rattus norvegicus, UniProt P09483+P12390). Briefly: Binding affinity to Nicotinic acetylcholine receptor alpha4-beta2 using +/-[3H]epibatidine as radioligand in rat brain. It is filed as tissue-based. The gist of the method: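 Crude synaptic P2 membranes from Sprague–Dawley rat forebrain (cerebellum and medulla excluded), washed in HEPES-salt buffer pH-unspecified (HEPES 15 mM, NaCl 120 mM, KCl 5.4 mM, MgCl2 0.8 mM, CaCl2 1.8 mM). Mean ± SEM, n = 3-5.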

Chain of Neuronal acetylcholine receptor; alpha4/beta2 (P09483 whole entry): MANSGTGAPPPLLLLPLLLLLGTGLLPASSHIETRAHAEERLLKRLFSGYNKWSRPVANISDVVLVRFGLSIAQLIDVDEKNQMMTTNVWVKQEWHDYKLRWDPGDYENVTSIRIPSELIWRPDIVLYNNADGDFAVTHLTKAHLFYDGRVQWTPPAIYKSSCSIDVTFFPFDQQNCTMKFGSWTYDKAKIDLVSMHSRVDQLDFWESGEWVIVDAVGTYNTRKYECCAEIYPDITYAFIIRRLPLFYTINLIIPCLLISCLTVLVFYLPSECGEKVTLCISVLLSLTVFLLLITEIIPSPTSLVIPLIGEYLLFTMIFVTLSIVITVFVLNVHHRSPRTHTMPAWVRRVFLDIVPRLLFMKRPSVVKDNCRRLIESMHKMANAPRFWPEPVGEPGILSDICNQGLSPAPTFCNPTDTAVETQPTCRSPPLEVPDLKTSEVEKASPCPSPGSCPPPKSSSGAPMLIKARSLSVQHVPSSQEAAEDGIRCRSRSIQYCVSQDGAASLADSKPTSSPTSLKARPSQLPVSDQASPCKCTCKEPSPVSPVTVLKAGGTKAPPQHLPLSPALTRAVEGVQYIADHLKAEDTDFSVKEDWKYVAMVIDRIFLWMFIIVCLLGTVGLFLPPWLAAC
Chain of Neuronal acetylcholine receptor; alpha4/beta2 (P12390 whole entry): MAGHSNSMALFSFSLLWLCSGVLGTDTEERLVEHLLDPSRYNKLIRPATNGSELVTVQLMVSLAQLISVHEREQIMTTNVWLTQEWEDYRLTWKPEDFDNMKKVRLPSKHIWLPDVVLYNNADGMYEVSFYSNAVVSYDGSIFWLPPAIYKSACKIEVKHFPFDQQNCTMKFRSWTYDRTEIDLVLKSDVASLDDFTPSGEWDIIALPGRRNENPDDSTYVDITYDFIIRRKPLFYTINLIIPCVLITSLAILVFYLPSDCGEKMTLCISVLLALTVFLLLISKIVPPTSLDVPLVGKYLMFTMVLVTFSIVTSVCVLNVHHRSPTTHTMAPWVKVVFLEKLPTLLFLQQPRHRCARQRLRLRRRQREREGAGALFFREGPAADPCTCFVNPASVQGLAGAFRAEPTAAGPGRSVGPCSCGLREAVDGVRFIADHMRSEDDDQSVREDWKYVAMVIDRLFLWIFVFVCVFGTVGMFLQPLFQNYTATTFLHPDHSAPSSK
Chain of Neuronal acetylcholine receptor subunit alpha-7 (Q05941 whole entry): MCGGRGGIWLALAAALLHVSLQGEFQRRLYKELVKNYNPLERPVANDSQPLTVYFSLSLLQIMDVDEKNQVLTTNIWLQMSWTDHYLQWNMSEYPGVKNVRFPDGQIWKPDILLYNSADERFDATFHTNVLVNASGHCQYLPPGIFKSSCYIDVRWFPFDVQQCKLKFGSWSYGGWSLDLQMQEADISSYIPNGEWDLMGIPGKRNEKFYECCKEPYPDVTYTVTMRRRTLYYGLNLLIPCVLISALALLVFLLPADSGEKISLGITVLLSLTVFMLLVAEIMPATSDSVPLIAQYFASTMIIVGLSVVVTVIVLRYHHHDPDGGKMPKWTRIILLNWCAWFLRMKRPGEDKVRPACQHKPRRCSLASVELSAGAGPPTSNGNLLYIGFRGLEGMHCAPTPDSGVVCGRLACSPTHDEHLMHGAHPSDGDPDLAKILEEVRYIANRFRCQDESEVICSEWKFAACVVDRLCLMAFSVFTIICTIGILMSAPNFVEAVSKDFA

With `Clc1ccc(C2=CCC[C@H]3CCC2N3)cn1`, affinity in assay [1] was put at a Ki of 12 nM.
Regarding `C1=C(c2cnccn2)C2CC[C@H](CC1)N2`, the Ki (usually a dissociation constant, usually derived from enzyme kinetics or from competition with a known ligand) in assay [1] came out at 250 nM; in assay [2] it was 12 nM.
The matching figures for `C1=C(c2cccnc2)C2CC[C@H](CC1)N2`: 0.95 nM and 0.051 nM.
Regarding `C1=C(c2cncnc2)C2CC[C@H](CC1)N2`, the Ki was determined as 10.7 nM in assay [1] and 0.14 nM in assay [2].
The matching figures for `C1=C(c2ccnnc2)C2CC[C@H](CC1)N2`: above 10 nM and 19 nM.
